Results published in ChEMBL document CHEMBL1154529, “Conformationally constrained opioid ligands: the Dmt-Aba and Dmt-Aia versus Dmt-Tic scaffold” (Bioorg Med Chem Lett, 2009).
Residues, ends and D or L forms follow the SMILES beside them.

Legend:
Mu-type opioid receptor [1] = target: Mu-type opioid receptor (Rattus norvegicus, UniProt P33535); assay: Displacement of [3H]DAMGO from mu opioid receptor in Sprague-Dawley rat brain synaptosomal membranes; assay type: cell membranes, Membrane
How it was run: (§1)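 Radioligand competition in rat brain synaptosomal preparations. Peptides tested at five to eight graded doses, each assay in duplicate, repeated three to six times on several different synaptosomal preparations. Ki calculated by Cheng–Prusoff; mean ± SEM.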

[2] = target: T1, Delta-type opioid receptor (Mus musculus, UniProt P32300); assay: Agonist activity at delta opioid receptor in mouse assessed as inhibition of electrically evoked vas-deferens contraction by MVD test
T1 sequence (P32300 whole entry): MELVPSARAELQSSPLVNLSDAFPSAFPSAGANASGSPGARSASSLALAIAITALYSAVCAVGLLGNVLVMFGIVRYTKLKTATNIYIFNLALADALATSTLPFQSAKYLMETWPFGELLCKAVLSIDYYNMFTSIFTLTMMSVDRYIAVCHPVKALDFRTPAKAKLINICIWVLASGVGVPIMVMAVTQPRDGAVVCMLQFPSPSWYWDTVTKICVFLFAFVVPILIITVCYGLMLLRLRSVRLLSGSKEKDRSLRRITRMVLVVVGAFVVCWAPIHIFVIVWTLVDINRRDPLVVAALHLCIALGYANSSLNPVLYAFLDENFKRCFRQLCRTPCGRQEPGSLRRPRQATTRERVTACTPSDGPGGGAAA

Mu-type opioid receptor [3] = target: Mu-type opioid receptor (Cavia porcellus, UniProt P97266); assay: Agonist activity at mu opioid receptor in Hartley guinea pig assessed as inhibition of electrically evoked ileum contraction by GPI test; assay type: functional, tissue-based
Sequence of Mu-type opioid receptor (Cavia porcellus, UniProt P97266) (P97266 whole entry): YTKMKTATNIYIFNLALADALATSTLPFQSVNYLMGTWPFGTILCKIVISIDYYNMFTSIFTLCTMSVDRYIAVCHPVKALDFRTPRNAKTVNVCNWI
How it was run: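 Isolated tissue bioassays: mouse vas deferens (delta) and guinea-pig ileum (mu). Agonism expressed as IC50 read from dose–response curves. Internal standards were deltorphin C (MVD) and dermorphin (GPI). Mean ± SEM of at least six fresh tissue samples.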

Rattus norvegicus [4] = species on record: Rattus norvegicus; assay: Selectivity ratio of Ki for Sprague-Dawley rat mu opioid receptor to Ki for Sprague-Dawley rat delta opioid receptor
[5] = target: T1, Delta-type opioid receptor; assay: Antagonist activity at delta opioid receptor in mouse assessed as effect on electrically evoked vas-deferens contraction by MVD test; assay type: functional; details: read-out: pA2 (converted)
[6] = target: Delta-type opioid receptor (Rattus norvegicus, UniProt P33533); assay: Displacement of [3H]DPDPE from delta opioid receptor in Sprague-Dawley rat brain synaptosomal membranes; assay type: cell membranes, Membrane; how it was run: as §1
Sequence of Delta-type opioid receptor (Rattus norvegicus, UniProt P33533) (P33533 whole entry): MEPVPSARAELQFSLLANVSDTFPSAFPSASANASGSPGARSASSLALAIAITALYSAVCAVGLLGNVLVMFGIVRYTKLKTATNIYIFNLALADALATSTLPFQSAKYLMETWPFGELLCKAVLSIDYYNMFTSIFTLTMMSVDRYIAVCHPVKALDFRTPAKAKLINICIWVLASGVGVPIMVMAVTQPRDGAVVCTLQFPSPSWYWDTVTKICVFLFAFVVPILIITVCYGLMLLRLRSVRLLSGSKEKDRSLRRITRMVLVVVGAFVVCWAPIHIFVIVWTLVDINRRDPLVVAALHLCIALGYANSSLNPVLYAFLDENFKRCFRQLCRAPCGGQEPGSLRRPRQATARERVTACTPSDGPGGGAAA

Rattus norvegicus [7] = species on record: Rattus norvegicus; assay: Selectivity ratio of Ki for Sprague-Dawley rat delta opioid receptor to Ki for Sprague-Dawley rat mu opioid receptor

Sequence of Mu-type opioid receptor (Rattus norvegicus, UniProt P33535) (P33535 whole entry): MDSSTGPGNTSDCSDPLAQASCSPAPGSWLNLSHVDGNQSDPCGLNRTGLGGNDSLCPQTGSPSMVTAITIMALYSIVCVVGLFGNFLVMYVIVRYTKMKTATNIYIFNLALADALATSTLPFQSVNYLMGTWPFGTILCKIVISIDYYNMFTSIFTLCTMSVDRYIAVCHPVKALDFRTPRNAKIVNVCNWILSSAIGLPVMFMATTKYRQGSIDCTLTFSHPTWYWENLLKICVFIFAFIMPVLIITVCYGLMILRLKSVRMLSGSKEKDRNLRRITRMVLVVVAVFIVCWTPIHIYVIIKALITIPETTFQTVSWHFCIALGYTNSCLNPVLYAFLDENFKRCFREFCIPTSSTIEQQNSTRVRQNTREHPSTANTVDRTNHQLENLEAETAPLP

| Structure (SMILES) | Ki (Mu-type opioid receptor [1]) | IC50 [2] | IC50 (Mu-type opioid receptor [3]) | Ratio Ki (Rattus norvegicus [4]) | Kb [5] | Ki [6] | Ratio Ki (Rattus norvegicus [7]) |
| --- | --- | --- | --- | --- | --- | --- | --- |
| Cc1cc(O)cc(C)c1C[C@@H](C(=O)N[C@H]1Cc2c([nH]c3ccccc23)CN(CC(=O)O)C1=O)N(C)C | 875 nM | > 20000 nM | > 20000 nM | 132 | 5.01 nM | 6.64 nM | – |
| Cc1cc(O)cc(C)c1C[C@H](N)C(=O)N[C@H]1Cc2ccccc2CN([C@@H](CC(=O)O)C(=O)NCc2ccccc2)C1=O | 630 nM | – | – | – | – | 1480 nM | 2.3 |
| Cc1cc(O)cc(C)c1C[C@H](N)C(=O)N[C@H]1Cc2c([nH]c3ccccc23)CN(CC(=O)OCc2ccccc2)C1=O | 244 nM | – | – | – | – | 4060 nM | 17 |
| Cc1cc(O)cc(C)c1C[C@H](N)C(=O)N[C@H]1Cc2ccccc2CNC1=O | 12.4 nM | – | 631 nM | – | – | 368 nM | 30 |
| Cc1cc(O)cc(C)c1C[C@H](N)C(=O)N[C@H]1Cc2c([nH]c3ccccc23)CN(CC(=O)NCc2ccccc2)C1=O | 50 nM | – | 1800 nM | – | – | 358 nM | 7.2 |
| Cc1cc(O)cc(C)c1C[C@@H](C(=O)N[C@@H]1Cc2c([nH]c3ccccc23)CN(CC(=O)O)C1=O)N(C)C | 10100 nM | – | – | 8.8 | – | 1150 nM | – |
| Cc1cc(O)cc(C)c1C[C@@H](C(=O)N[C@@H]1Cc2c([nH]c3ccccc23)CN(CC(=O)NCc2ccccc2)C1=O)N(C)C | 133 nM | – | – | – | – | 681 nM | 5 |
| Cc1cc(O)cc(C)c1C[C@H](N)C(=O)N1Cc2ccccc2C[C@H]1C(=O)NCC(=O)NCc1ccccc1 (HELM PEPTIDE1{[Cc1cc(O)cc(C)c1C[C@H](N)C(=O)[*:2]].[Tic].G.[c1ccc(CN[*:1])cc1]}$$$$V2.0) | – | – | – | 5.2 | 0.501 nM | – | – |
| Cc1cc(O)cc(C)c1C[C@H](N)C(=O)N[C@H]1Cc2ccccc2CN(CC(=O)NCc2ccccc2)C1=O | 0.46 nM | – | – | – | – | 11 nM | 24 |
| Cc1cc(O)cc(C)c1C[C@@H](C(=O)N[C@H]1Cc2ccccc2CNC1=O)N(C)C | 64.9 nM | > 20000 nM | > 20000 nM | 3.2 | 63.1 nM | 20.5 nM | – |
| Cc1cc(O)cc(C)c1C[C@H](N)C(=O)N[C@H]1Cc2ccccc2CN([C@@H](CCCCN)C(=O)NCc2ccccc2)C1=O | 10.1 nM | – | 3270 nM | – | – | 290 nM | 29 |
| Cc1cc(O)cc(C)c1C[C@H](N)C(=O)N[C@@H]1Cc2c([nH]c3ccccc23)CN(CC(=O)NCc2ccccc2)C1=O | 3.35 nM | 1500 nM | 14.9 nM | – | – | 161 nM | 48 |
| Cc1cc(O)cc(C)c1C[C@H](N)C(=O)N[C@@H]1Cc2c([nH]c3ccccc23)CN(CC(=O)O)C1=O | 2900 nM | – | – | 4 | – | 720 nM | – |
| Cc1cc(O)cc(C)c1C[C@H](N)C(=O)N[C@H]1Cc2c([nH]c3ccccc23)CN(CC(=O)O)C1=O | 1450 nM | – | > 20000 nM | 1.8 | – | 806 nM | – |
